Measured values from publication PMC6792223 (Chemistry of Materials, 2019).

Assays:
[1] = target: proteinase K (Parengyodontium album, UniProt P06873); test: Hydrogel weight loss in proteinase K solution or PBS; type: in vitro ADME; settings: PBS 1× without enzyme, 37 °C, 22 days
Procedure, shortened: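 Gels (10 mM PA-E3, 10 mM DBS-COOH, or 5 mM/5 mM mixture) formed by GdL acidification, soaked 1 h in PBS, then incubated at 37 °C in proteinase K (5 mg/mL in PBS) or PBS 1× alone; solutions renewed after each weighing at intervals up to 22 days; weight loss = (Wf – Wi)/Wi × 100 versus initial weight.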

[2] = Optical appearance of the hydrogels; type: physicochemical; settings: 10 mM gelator, gelation by GdL acidification overnight; visual
Procedure, shortened: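 Gelators at 10 mM in PBS (pH 7.4) were dissolved with 0.5 M NaOH (to pH 9), either singly or mixed at 100/0, 80/20, 50/50, 20/80 and 0/100 molar % (10 mM total). Solutions were shaken with GdL (4 mg per vial) until dissolved, then left overnight to gel.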

[3] = aqueous; cited from earlier work
[4] = system: Human-adipose-derived stem cells (hADSCs); test: Live/dead assay of cells cultured on the hydrogels; type: cell-based; settings: 4 days in culture, live/dead staining
Procedure, shortened: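 GdL-formed gels at 1:0, 4:1, 1:1, 1:4 and 0:1 PA-E3/DBS-COOH were cross-linked with 50 mM CaCl2 and PBS-washed to pH 7. hADSCs were seeded at 5000 cells/mL and cultured 4 days at 37 °C, 5% CO2, with tissue-culture plastic as reference. Stained 30 min with calcein AM (live, green) and ethidium homodimer-1 (dead, red); imaged by confocal microscopy.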

Sequence of proteinase K (P06873 106-384, species assumed): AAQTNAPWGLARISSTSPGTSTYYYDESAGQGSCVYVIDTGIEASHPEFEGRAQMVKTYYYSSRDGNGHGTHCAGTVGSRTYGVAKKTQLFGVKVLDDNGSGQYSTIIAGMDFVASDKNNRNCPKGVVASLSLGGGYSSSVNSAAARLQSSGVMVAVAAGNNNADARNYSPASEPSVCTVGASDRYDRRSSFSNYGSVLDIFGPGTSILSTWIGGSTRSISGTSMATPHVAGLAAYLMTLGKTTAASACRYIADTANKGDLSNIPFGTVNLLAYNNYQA

Row | Weight ratio of hydrogel in PBS [1] | Optical appearance of hydrogel (transparency) [2] | Compound | pKa of the terminal carboxylic acid [3] | Live cell coverage of hydrogel ([4]; confocal imaging) | Cell viability on hydrogel compared with PA-E3 hydrogels ([4]; qualitative comparison)
1 | remained constant | optically transparent | CH3-(CH2)14-CONH-VVVAAAEEE-CONH2 [PA-E3] | 4–5 |  | 
2 |  | translucent | O=C(O)c1ccc([C@@H]2OC[C@@H]3O[C@H](c4ccc(C(=O)O)cc4)O[C@H]([C@H](O)CO)[C@@H]3O2)cc1 [DBS-COOH] | 4–5 | fully covered with live cells | more viable
